# Results reported in ChEMBL document CHEMBL1143122, “Novel analogs of D-e-MAPP and B13. Part 1: synthesis and evaluation as potential anticancer agents” (Bioorg Med Chem, 2008).
# Tests used:
# Type in all cases: functional
# SK-MEL-2 = assay: Antiproliferative activity against human SKMEL2 cells after 48 hrs; details: SK-MEL-2, 48 h
# Summary of the method: (§1)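 NCI 60-cell screen. Cells were grown in RPMI 1640 with 5% FBS and 2 mM L-glutamine, then plated at 5,000–40,000 cells/well according to doubling time and preincubated for 24 h at 37 °C in 5% CO2. Compounds were dissolved in DMSO at 400× the top final concentration and tested at five 10-fold dilutions from 10−4 to 10−8 M for 48 h. Growth was read spectrophotometrically; GI50 is 50% net protein reduction.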
# K562 = assay: Antiproliferative activity against human K562 cells after 48 hrs; details: K562, 48 h; summary of the method: as §1
# RPMI-8226 = assay: Antiproliferative activity against human RPMI8226 cells after 48 hrs; details: RPMI-8226, 48 h; summary of the method: as §1
# HT-29 = assay: Antiproliferative activity against human HT29 cells after 48 hrs; details: HT-29, 48 h; summary of the method: as §1
# UACC-62 = assay: Antiproliferative activity against human UACC62 cells after 48 hrs; details: UACC-62, 48 h
# Summary of the method: (§2)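 NCI 60-cell-line screen. Lines grown in RPMI 1640 with 5% fetal bovine serum and 2 mM L-glutamine, plated at 5,000–40,000 cells/well according to doubling time, left 24 h at 37 °C in 5% CO2. Drug stocks in DMSO at 400-fold the top final concentration. Five 10-fold dilutions, 10−4 to 10−8 M, incubated 48 h. Growth read spectrophotometrically as net protein; GI50 taken as 50% reduction.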
# T47D = assay: Antiproliferative activity against human T47D cells after 48 hrs; summary of the method: as §2
# CAKI-1 = assay: Antiproliferative activity against human CAKI1 cells after 48 hrs; details: CAKI-1, 48 h; summary of the method: as §1
# NCI-H522 = assay: Antiproliferative activity against human NCI-H522 cells after 48 hrs; details: NCI-H522, 48 h; summary of the method: as §1
# HOP-92 = assay: Antiproliferative activity against human HOP92 cells after 48 hrs; details: HOP-92, 48 h; summary of the method: as §1
# 786-0 = assay: Antiproliferative activity against human 786-0 cells after 48 hrs; details: 786-0, 48 h; summary of the method: as §1
# TK-10 = assay: Antiproliferative activity against human TK10 cells after 48 hrs; details: TK-10, 48 h; summary of the method: as §2
# UACC-257 = assay: Antiproliferative activity against human UACC257 cells after 48 hrs; details: UACC-257, 48 h; summary of the method: as §2
# A498 = assay: Antiproliferative activity against human A498 cells after 48 hrs; details: A498, 48 h; summary of the method: as §1
# Malme-3M = assay: Antiproliferative activity against human MALME3M cells after 48 hrs; summary of the method: as §1
# BT-549 = assay: Antiproliferative activity against human BT549 cells after 48 hrs; details: BT-549, 48 h; summary of the method: as §1
# SF-295 = assay: Antiproliferative activity against human SF295 cells after 48 hrs; details: SF-295, 48 h; summary of the method: as §1
# NCI-H322M = assay: Antiproliferative activity against human NCI-H322M cells after 48 hrs; summary of the method: as §1
# [1] = Antiproliferative activity against human […] cells after 48 hrs; summary of the method: as §1
# MOLT-4 = assay: Antiproliferative activity against human MOLT4 cells after 48 hrs; details: MOLT-4, 48 h; summary of the method: as §1
# SW-620 = assay: Antiproliferative activity against human SW620 cells after 48 hrs; details: SW-620, 48 h; summary of the method: as §2
# DU-145 = assay: Antiproliferative activity against human DU145 cells after 48 hrs; details: DU-145, 48 h; summary of the method: as §1
# SK-MEL-5 = assay: Antiproliferative activity against human SKMEL5 cells after 48 hrs; details: SK-MEL-5, 48 h; summary of the method: as §1
# MDA-MB-231 = assay: Antiproliferative activity against human MDA-MB-231 cells after 48 hrs; details: MDA-MB-231, 48 h; summary of the method: as §1
# Hs-578T = assay: Antiproliferative activity against human HS578T cells after 48 hrs; summary of the method: as §1
# SK-MEL-28 = assay: Antiproliferative activity against human SKMEL28 cells after 48 hrs; details: SK-MEL-28, 48 h; summary of the method: as §1
# KM12 = assay: Antiproliferative activity against human KM12 cells after 48 hrs; details: Homo sapiens, KM12, 48 h; summary of the method: as §1
# HOP-62 = assay: Antiproliferative activity against human HOP62 cells after 48 hrs; details: HOP-62, 48 h; summary of the method: as §1
# SNB-75 = assay: Antiproliferative activity against human SNB75 cells after 48 hrs; details: SNB-75, 48 h; summary of the method: as §1
# [2] = read-out: Log LC50 (the source's name) (converted)
compound,measurement,setting,value
CCCCCCCCCCCCCCN[C@H](CO)[C@H](O)c1ccccc1,GI50,SK-MEL-2,2.14 µM
same,LC50,SK-MEL-2,> 100 µM
same,TGI,SK-MEL-2; read-out: Log TGI (converted),4.79 µM
same,GI50,K562,2.24 µM
same,LC50,K562,> 100 µM
same,TGI,K562; read-out: Log TGI (converted),4.9 µM
same,GI50,RPMI-8226,1.66 µM
same,CC50,RPMI-8226; [2],7.76 µM
same,TGI,RPMI-8226; read-out: Log TGI (converted),3.63 µM
same,GI50,HT-29,1.7 µM
same,LC50,HT-29,5.62 µM
same,TGI,HT-29; read-out: Log TGI (converted),3.09 µM
same,GI50,UACC-62,1.82 µM
same,LC50,UACC-62,7.59 µM
same,TGI,UACC-62; read-out: Log TGI (converted),3.72 µM
same,GI50,T47D,1.91 µM
same,TGI,T47D; read-out: Log TGI (converted),3.63 µM
same,GI50,CAKI-1,1.66 µM
same,CC50,CAKI-1; [2],7.76 µM
same,TGI,CAKI-1; read-out: Log TGI (converted),3.55 µM
same,GI50,NCI-H522,2 µM
same,TGI,NCI-H522; read-out: Log TGI (converted),3.8 µM
same,GI50,HOP-92,1.41 µM
same,LC50,HOP-92,5.89 µM
same,TGI,HOP-92; read-out: Log TGI (converted),2.88 µM
same,GI50,786-0,1.62 µM
same,CC50,786-0; [2],5.62 µM
same,TGI,786-0; read-out: Log TGI (converted),3.02 µM
same,GI50,TK-10,2 µM
same,CC50,TK-10; [2],13.8 µM
same,TGI,TK-10; read-out: Log TGI (converted),4.68 µM
same,GI50,UACC-257,1.7 µM
same,CC50,UACC-257; [2],7.24 µM
same,TGI,UACC-257; read-out: Log TGI (converted),3.47 µM
same,GI50,A498,18.2 µM
same,CC50,A498; [2],> 100 µM
same,TGI,A498; read-out: Log TGI (converted),42.7 µM
same,GI50,Malme-3M,2.09 µM
same,LC50,Malme-3M,9.55 µM
same,TGI,Malme-3M; read-out: Log TGI (converted),3.8 µM
same,GI50,BT-549,1.29 µM
same,LC50,BT-549,5.5 µM
same,TGI,BT-549; read-out: Log TGI (converted),2.63 µM
same,GI50,SF-295,1.86 µM
same,LC50,SF-295,6.76 µM
same,TGI,SF-295; read-out: Log TGI (converted),3.55 µM
same,GI50,NCI-H322M,2.14 µM
same,CC50,NCI-H322M; [2],7.24 µM
same,TGI,NCI-H322M; read-out: Log TGI (converted),3.89 µM
same,GI50,[1],3.16 µM
same,LC50,[1],91.2 µM
same,TGI,[1]; read-out: Log TGI (converted),17.4 µM
same,GI50,MOLT-4,2.09 µM
same,GI50,SW-620,2.4 µM
same,LC50 (concentration killing 50% of cells),SW-620,> 100 µM
same,GI50,DU-145,1.66 µM
same,CC50,DU-145; [2],6.17 µM
same,TGI,DU-145; read-out: Log TGI (converted),3.16 µM
same,GI50,SK-MEL-5,2.14 µM
same,TGI,SK-MEL-5; read-out: Log TGI (converted),4.07 µM
same,GI50,MDA-MB-231,1.74 µM
same,LC50 (50% lethal concentration),MDA-MB-231,6.61 µM
same,TGI,MDA-MB-231; read-out: Log TGI (converted),3.39 µM
same,GI50,Hs-578T,2.82 µM
same,LC50,Hs-578T,> 100 µM
same,TGI,Hs-578T; read-out: Log TGI (converted),6.46 µM
same,GI50,SK-MEL-28,1.82 µM
same,LC50,SK-MEL-28,5.62 µM
same,TGI,SK-MEL-28; read-out: Log TGI (converted),3.24 µM
same,GI50,KM12,1.86 µM
same,CC50,KM12; [2],5.89 µM
same,TGI,KM12; read-out: Log TGI (converted),3.31 µM
same,GI50,HOP-62,1.48 µM
same,CC50,HOP-62; [2],5.37 µM
same,TGI,HOP-62; read-out: Log TGI (converted),2.82 µM
same,GI50,SNB-75,2.29 µM
same,CC50,SNB-75; [2],27.5 µM
same,TGI,SNB-75; read-out: Log TGI (converted),5.62 µM
